ChEMBL document CHEMBL4406794, “N-(7-Cyano-6-(4-fluoro-3-(2-(3-(trifluoromethyl)phenyl)acetamido)phenoxy)benzo[d]thiazol-2-yl)cyclopropanecarboxamide (TAK-632) Analogues as Novel Necroptosis Inhibitors by Targeting Receptor-Interacting Protein Kinase 3 (RIPK3): Synthesis, Structure-Activity Relationships, and in Vivo Efficacy” (J Med Chem, 2019)
Active and inactive are the calls of the source. No cut-off for these calls is given here.

How the values were obtained:
[1] = target: T1, Receptor-interacting serine/threonine-protein kinase 1 (Homo sapiens, UniProt Q13546); assay: Binding affinity to wild-type human partial length RIPK1 (M1 to K305 residues) expressed in bacterial expression system after 1 hr by quantitative PCR based KINOMEscan assay
T1 sequence (Q13546 whole entry): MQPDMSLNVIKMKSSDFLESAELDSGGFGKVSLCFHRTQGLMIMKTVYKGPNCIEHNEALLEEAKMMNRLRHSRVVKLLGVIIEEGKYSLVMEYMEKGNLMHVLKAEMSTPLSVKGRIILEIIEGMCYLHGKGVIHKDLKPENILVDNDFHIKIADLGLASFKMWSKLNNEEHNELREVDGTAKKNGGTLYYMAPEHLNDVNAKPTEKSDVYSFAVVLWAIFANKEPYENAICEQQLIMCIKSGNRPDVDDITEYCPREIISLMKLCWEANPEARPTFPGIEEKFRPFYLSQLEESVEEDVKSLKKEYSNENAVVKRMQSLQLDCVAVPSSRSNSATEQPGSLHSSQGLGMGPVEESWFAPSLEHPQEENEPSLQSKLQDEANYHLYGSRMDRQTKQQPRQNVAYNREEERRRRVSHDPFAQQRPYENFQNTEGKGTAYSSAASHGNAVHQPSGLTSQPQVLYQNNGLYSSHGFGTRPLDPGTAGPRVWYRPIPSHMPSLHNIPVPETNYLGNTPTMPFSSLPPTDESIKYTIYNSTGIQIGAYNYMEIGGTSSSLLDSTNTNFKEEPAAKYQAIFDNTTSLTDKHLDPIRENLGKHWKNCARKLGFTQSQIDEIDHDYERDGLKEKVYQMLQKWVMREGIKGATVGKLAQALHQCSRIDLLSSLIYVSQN
Method in brief: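 KINOMEscan competition binding. Bound kinase eluted with 0.5 μM nonbiotinylated ligand for 30 min and quantified by qPCR. Duplicates averaged.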

[2] = Cytotoxicity against human HT-29 cells measured after 12 hrs by CellTiter-Glo Luminescent assay; type: cell-based
[3] = test system: Serine/threonine-protein kinase B-raf (Homo sapiens), P15056 [V600E]; assay: Inhibition of human partial length BRAF V600E mutant (S429 to E741 residues) expressed in mammalian expression system assessed as enzyme remaining activity at 1000 nM by Kinomescan method relative to control
[4] = test system: Epidermal growth factor receptor (Homo sapiens), P00533 [L858R]; assay: Inhibition of wild-type human partial length EGFR L858R mutant (R669 to V1011 residues) expressed in bacterial expression system assessed as enzyme remaining activity at 1000 nM by Kinomescan method relative to control
Method in brief: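 KINOMEscan binding competition. […] Incubation was 1 h at room temperature with shaking, then bead wash and elution with 0.5 μM nonbiotinylated ligand for 30 min. Eluted kinase was quantified by qPCR. Compound was diluted from 40× DMSO stocks to 1000 nM final.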

[5] = target: Mitogen-activated protein kinase 3 (Homo sapiens) (UniProt P27361); assay: Inhibition of wild-type human full length ERK1 (M1 to P379 residues) expressed in bacterial expression system assessed as enzyme remaining activity at 1000 nM by Kinomescan method relative to control
[6] = target: Fibroblast growth factor receptor 2 (Homo sapiens) (UniProt P21802); assay: Inhibition of wild-type human partial length FGFR2 (D457 to E769 residues) expressed in bacterial expression system assessed as enzyme remaining activity at 1000 nM by Kinomescan method relative to control
HT-29 [7] = assay: Cytoprotection against TNFalpha/cycloheximide/Z-VAD-fmk-induced necroptosis in human HT-29 cells at 3 uM treated prior to TNFalpha/cycloheximide/Z-VAD-fmk stimulation and measured after 12 hrs by cell-Titer Glo luminescent cell viability assay; type: functional, cell-based
Method in brief: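 HT-29 cells pretreated with compound at 3 μM or DMSO, then given TNF-α 20 ng/mL, cycloheximide 5 μg/mL and z-VAD-fmk 20 μM for 12 h. Viability read by CellTiter-Glo luminescence.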

HT-29 [8] = assay: Effect on TNFalpha/cycloheximide-induced apoptosis in human HT-29 cells at 3 uM treated prior to TNFalpha/cycloheximide stimulation and measured after 20 hrs by cell-Titer Glo luminescent cell viability assay; type: cell-based; details: ht-29, 20 h
Method in brief: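 HT-29 cells pretreated with compound at 3 μM or DMSO, then given TNF-α 20 ng/mL with either cycloheximide 5 μg/mL (TC) or Smac mimetic 10 nM (TS) for 20 h. Viability read by CellTiter-Glo luminescence.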

L929 = assay: Cytoprotection against TNFalpha/Z-VAD-fmk-induced necroptosis in mouse L929 cells at 0.01 to 1 uM treated prior to TNFalpha/Z-VAD-fmk stimulation and measured after 4 hrs by cell-Titer Glo luminescent cell viability assay; type: functional, cell-based
Method in brief: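 Mouse L929 cells (DMEM, 10% FBS) pretreated with compound at the indicated concentrations, then given mouse TNF-α 20 ng/mL and z-VAD-fmk 20 μM for 4 h. Viability read by CellTiter-Glo luminescence.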

[9] = target: T1, Receptor-interacting serine/threonine-protein kinase 1; assay: Inhibition of RIPK1 phosphorylation in TNFalpha/smac mimetic/Z-VAD-fmk stimulated human HT-29 cells at 1 uM treated prior to TNFalpha/smac mimetic/Z-VAD-fmk stimulation and measured after 2 to 4 hrs by SDS-PAGE based immunoblot assay; type: cell-based; details: ht-29, 1 µM
[10] = AUC (0 to t) in Sprague-Dawley rat at 1 mg/kg, iv by LC-tandem mass spectrometry analysis; type: ADME, organism-based; details: in vivo
Method in brief: (§1)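 Male Sprague-Dawley rats dosed once i.v. at 1 mg/kg or intragastrically at 5 mg/kg. Compound dissolved in 5% DMSO, 10% Tween 80, 75% physiological saline at 0.2 and 1 mg/mL. Blood taken at several time points, plasma spun at 4 °C, stored at -80 °C, assayed by LC/MS/MS. Parameters from individual animals by noncompartmental analysis.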

[11] = Apparent volume of distribution at steady state in Sprague-Dawley rat at 1 mg/kg, iv by LC-tandem mass spectrometry analysis; type: ADME, organism-based; details: in vivo, read-out: Vdss(app); method in brief: as §1
[12] = AUC (0 to t) in Sprague-Dawley rat at 5 mg/kg, po by LC-tandem mass spectrometry analysis; type: ADME, organism-based; details: in vivo; method in brief: as §1
[13] = Oral bioavailability in Sprague-Dawley rat at 5 mg/kg by LC-tandem mass spectrometry analysis; type: ADME, organism-based; details: in vivo; method in brief: as §1
Mus musculus = assay: Protection against TNFalpha/Z-VAD-fmk-induced C57BL/6J mouse model of systemic inflammatory response syndrome at 5 mg/kg, po administered via gavage 2 hrs prior to Z-VAD-fmk addition for 15 mins followed by TNFalpha stimulation for 1 hr and subsequent Z-VAD-fmk addition meaured up to 50 hrs post TNFalpha stimulation relative to control; type: functional
Method in brief: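 Overnight-fasted C57BL/6 female mice, n=10 per group. Test compound was given by oral gavage 2 h before mTNF-α. z-VAD-fmk (180 µg) was injected ip, then 15 min later mTNF-α in endotoxin-free PBS was injected iv (400 µg/kg). A second z-VAD-fmk dose (70 µg) was given ip 1 h after TNF. Body temperature and survival were followed against vehicle. One-way ANOVA was used.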

[14] = Toxicity in Sprague-Dawley rat at 1 mg/kg, iv or 5 mg/kg, po; type: organism-based; details: in vivo
HT-29 [15] = assay: Anti-necroptotic activity in human HT-29 cells assessed as inhibition of […]/SM-164/Z-VAD-fmk-induced necroptosis measured after 16 hrs by celltiter-glo luminescent cell viability assay; details: HT-29, 16 h

Sequence of Serine/threonine-protein kinase B-raf (Homo sapiens), P15056 [V600E] (P15056 whole entry V600E, the tested form may be a part): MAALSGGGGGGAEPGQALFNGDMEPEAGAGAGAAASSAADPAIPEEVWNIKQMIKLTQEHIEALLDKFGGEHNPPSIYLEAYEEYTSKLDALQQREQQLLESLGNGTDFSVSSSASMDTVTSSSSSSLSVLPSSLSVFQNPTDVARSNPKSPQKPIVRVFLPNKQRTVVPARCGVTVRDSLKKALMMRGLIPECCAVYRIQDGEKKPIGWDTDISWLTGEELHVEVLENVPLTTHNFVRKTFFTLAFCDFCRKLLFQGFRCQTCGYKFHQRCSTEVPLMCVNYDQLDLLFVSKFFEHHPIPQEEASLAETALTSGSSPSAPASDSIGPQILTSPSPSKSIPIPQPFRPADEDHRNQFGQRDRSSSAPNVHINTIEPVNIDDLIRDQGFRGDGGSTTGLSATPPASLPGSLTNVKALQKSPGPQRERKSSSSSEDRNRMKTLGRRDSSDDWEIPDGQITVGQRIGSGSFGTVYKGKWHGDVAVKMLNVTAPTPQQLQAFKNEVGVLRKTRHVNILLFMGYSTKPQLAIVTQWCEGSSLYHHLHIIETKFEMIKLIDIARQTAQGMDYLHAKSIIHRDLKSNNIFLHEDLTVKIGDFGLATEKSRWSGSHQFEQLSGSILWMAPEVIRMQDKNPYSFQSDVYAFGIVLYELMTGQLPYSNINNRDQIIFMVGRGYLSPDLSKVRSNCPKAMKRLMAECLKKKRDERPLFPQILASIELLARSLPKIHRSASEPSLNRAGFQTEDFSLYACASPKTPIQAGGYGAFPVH
Sequence of Mitogen-activated protein kinase 3 (Homo sapiens) (P27361 whole entry, the tested form may be a part): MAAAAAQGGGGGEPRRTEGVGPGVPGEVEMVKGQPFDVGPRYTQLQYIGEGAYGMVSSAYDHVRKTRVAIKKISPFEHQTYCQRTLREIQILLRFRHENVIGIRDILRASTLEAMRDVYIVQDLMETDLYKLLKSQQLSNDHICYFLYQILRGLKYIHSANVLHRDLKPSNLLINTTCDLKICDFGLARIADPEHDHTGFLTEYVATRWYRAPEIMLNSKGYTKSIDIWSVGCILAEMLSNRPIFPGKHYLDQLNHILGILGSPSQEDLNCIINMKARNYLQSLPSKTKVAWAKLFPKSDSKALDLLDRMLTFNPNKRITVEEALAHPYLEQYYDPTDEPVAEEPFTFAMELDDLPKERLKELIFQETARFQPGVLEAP
Sequence of Fibroblast growth factor receptor 2 (Homo sapiens) (P21802 22-821 limits assumed): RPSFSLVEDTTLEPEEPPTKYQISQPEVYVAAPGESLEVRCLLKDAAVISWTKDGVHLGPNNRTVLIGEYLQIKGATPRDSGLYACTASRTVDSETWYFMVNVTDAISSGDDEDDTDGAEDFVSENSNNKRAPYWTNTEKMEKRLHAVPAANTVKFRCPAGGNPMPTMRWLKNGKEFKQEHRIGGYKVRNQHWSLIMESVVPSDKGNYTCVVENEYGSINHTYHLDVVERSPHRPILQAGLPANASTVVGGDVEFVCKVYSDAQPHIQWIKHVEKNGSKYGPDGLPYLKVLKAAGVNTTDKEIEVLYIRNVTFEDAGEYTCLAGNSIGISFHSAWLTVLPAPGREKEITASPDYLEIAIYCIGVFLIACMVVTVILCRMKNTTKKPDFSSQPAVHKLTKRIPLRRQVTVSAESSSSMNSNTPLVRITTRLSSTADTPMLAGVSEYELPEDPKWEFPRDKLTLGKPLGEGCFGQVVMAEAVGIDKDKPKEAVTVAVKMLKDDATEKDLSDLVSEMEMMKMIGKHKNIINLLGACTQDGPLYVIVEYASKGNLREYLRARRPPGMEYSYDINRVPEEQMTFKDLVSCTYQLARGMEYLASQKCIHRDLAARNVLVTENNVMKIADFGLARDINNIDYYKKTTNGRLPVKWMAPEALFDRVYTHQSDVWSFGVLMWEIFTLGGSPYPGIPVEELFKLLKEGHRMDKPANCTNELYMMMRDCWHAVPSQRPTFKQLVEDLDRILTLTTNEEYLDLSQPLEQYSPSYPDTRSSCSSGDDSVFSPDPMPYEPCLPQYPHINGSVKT

O=C(Nc1cccc(Br)c1)Nc1cc(Oc2ccc3nc(NC(=O)C4CC4)sc3c2)ccc1F
Kd [1]: > 5000 nM
CC50 at 12 h [2]: > 50000 nM
Activity [3]: 1.8%
Activity [4]: 61%
Activity [5]: 100%
Activity [6]: 22%
Activity (HT-29 [7]): Active
Activity (HT-29 [8]): Non-Toxic
Activity (L929): Active
inhibition (INH) [9]: Not Active
AUC(0-t) [10]: 5560 ng·h/mL
Vd [11]: 3.49 L/kg
AUC(0-t) [12]: 7010 ng·h/mL
bioavailability [13]: 25.2%
Activity (Mus musculus): 90%
Activity [14]: Non-Toxic
EC50 (HT-29 [15]): 440 nM
